Data reported in ChEMBL document CHEMBL4433251, “Discovery of BR102375, a new class of non-TZD PPARγ full agonist for the treatment of type 2 diabetes” (Bioorg Med Chem Lett, 2019).
Calls of active or inactive are those of the source. No cut-off for these calls is given here.

Key:
[1] = target: T1, Peroxisome proliferator-activated receptor gamma (Mus musculus) (UniProt P37238); assay: Agonist activity at GAL4-tagged mouse PPARgamma LBD expressed in monkey CV1 cells assessed as receptor transactivation incubated for 24 hrs by luciferase reporter gene assay relative to telmisartan; type: cell-based
T1 sequence (whole entry): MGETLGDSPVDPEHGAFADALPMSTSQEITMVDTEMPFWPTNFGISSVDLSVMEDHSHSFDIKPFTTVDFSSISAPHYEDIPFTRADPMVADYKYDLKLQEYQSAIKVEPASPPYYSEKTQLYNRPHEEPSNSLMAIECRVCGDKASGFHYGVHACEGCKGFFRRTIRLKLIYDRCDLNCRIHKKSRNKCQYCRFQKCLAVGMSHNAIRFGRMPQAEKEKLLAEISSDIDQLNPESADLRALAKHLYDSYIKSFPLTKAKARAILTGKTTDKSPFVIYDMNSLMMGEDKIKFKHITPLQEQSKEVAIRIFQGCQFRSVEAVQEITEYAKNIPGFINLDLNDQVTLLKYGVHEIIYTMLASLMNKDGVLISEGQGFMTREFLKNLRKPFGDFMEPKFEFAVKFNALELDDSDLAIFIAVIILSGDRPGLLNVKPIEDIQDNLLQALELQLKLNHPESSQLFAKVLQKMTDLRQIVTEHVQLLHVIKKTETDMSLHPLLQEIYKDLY

[2] = target: T2, Peroxisome proliferator-activated receptor gamma (Homo sapiens, UniProt P37231); assay: Agonist activity at PPARgamma (unknown origin) assessed as receptor transactivation after 24 hrs by TK-PPRE-Luc expressing cells based luciferase reporter gene assay
T2 sequence (P37231 whole entry): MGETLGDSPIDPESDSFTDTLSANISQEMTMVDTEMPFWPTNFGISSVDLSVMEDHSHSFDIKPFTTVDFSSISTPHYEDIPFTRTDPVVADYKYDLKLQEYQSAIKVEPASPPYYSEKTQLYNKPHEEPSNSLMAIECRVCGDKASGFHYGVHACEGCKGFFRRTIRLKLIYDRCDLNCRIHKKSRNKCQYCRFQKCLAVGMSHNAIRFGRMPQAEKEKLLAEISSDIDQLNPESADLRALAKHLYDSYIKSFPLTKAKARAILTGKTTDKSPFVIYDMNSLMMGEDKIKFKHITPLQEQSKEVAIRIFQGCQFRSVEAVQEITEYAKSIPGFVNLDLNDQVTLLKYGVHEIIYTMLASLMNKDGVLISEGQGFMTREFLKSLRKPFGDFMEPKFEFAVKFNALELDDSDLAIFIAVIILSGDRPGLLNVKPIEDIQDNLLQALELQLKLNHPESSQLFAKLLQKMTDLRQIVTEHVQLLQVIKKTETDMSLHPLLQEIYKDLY
In short: (§1)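 Luciferase reporter gene assay in cells transfected with PPRE and luciferase genes; luciferase induction measured over a range of concentrations to derive EC50 and Amax; Amax expressed as a percentage relative to pioglitazone.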

[3] = target: T3, Peroxisome proliferator-activated receptor gamma (Homo sapiens) (UniProt P37231); assay: Agonist activity at PPARgamma (unknown origin) assessed as receptor transactivation after 24 hrs by TK-PPRE-Luc expressing cells based luciferase reporter gene assay relative to pioglitazone; in short: as §1
T3 sequence (whole entry): T2 sequence (P37231 whole entry)

hERG (KCNH2) = hERG (KCNH2) (Homo sapiens, UniProt Q12809); assay: Inhibition of human ERG at 10 uM
In short: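 hERG: % inhibition measured at 10 µM.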

[4] = Stability in mouse liver microsomes assessed as parent compound remaining at 30 mins; type: ADME, Microsome; conditions: read-out: Stability
In short: (§2)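 Compound incubated with liver microsomes (mouse, rat, dog, human) for 30 min; stability expressed as % of parent concentration remaining.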

[5] = Stability in rat liver microsomes assessed as parent compound remaining at 30 mins; type: ADME, Microsome; conditions: read-out: Stability; in short: as §2
[6] = Stability in dog liver microsomes assessed as parent compound remaining at 30 mins; type: ADME, Canis lupus familiaris, Microsome; conditions: read-out: Stability; in short: as §2
[7] = Stability in human liver microsomes assessed as parent compound remaining at 30 mins; type: ADME, Microsome; conditions: read-out: Stability; in short: as §2
CYP1A2 = target: T4, CYP1A2 (Homo sapiens, UniProt P05177); assay: Inhibition of CYP1A2 (unknown origin) assessed as enzyme remaining activity at 10 uM; type: ADME; conditions: read-out: INH
T4 sequence (P05177 whole entry): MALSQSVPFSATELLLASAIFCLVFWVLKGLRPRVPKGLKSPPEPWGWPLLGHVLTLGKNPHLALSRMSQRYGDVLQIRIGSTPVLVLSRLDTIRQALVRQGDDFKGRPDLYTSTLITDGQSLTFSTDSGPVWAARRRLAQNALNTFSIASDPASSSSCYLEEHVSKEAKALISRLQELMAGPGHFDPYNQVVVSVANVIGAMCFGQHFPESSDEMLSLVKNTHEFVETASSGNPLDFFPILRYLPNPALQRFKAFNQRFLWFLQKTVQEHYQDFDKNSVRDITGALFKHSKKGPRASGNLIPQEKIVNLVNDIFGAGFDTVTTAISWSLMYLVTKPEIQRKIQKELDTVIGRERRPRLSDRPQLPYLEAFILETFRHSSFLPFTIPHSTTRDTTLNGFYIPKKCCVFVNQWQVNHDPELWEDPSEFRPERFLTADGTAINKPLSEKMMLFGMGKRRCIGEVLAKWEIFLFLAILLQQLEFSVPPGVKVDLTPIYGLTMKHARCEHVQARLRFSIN
In short: (§3)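 CYP isoforms 1A2, 2C9, 2C19, 2D6, 3A4: % remaining enzyme activity in presence of 10 uM compound.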

CYP2C9 = CYP2C9 (Homo sapiens, UniProt P11712); assay: Inhibition of CYP2C9 (unknown origin) assessed as enzyme remaining activity at 10 uM; type: ADME; conditions: read-out: INH; in short: as §3
CYP2C19 = CYP2C19 (Homo sapiens, UniProt P33261); assay: Inhibition of CYP2C19 (unknown origin) assessed as percentage remaining activity at 10 uM; type: ADME; conditions: read-out: INH; in short: as §3
CYP2D6 = CYP2D6 (Homo sapiens, UniProt P10635); assay: Inhibition of CYP2D6 (unknown origin) assessed as percentage remaining activity at 10 uM; type: ADME; conditions: read-out: INH; in short: as §3
CYP3A4 = CYP3A4 (Homo sapiens, UniProt P08684); assay: Inhibition of CYP3A4 (unknown origin) assessed as percentage remaining activity at 10 uM; type: ADME; conditions: read-out: INH; in short: as §3
[8] = target: T1, Peroxisome proliferator-activated receptor gamma (Mus musculus); assay: Agonist activity at PPARgamma in mouse 3T3-L1 cells assessed as increase in CD36 RNA expression at 10 uM by qRT-PCR analysis; type: cell-based
[9] = target: T1, Peroxisome proliferator-activated receptor gamma (Mus musculus); assay: Agonist activity at PPARgamma in mouse 3T3-L1 cells assessed as increase in AP2 RNA expression at 10 uM by qRT-PCR analysis; type: cell-based
[10] = target: T1, Peroxisome proliferator-activated receptor gamma (Mus musculus); assay: Agonist activity at PPARgamma in mouse 3T3-L1 cells accessed as increase in insulin stimulated 2-deoxy-D-glucose uptake at 10 uM pre-incubated for 20 mins followed by 2-deoxy-D-glucose addition and measured after 20 to 40 mins by glucose uptake assay; type: cell-based
3T3-L1 = assay: Induction of preadipocyte differentiation in mouse 3T3L1 cells grown in insulin medium assessed as conversion to matured adipocytes measured after 6 days by oil red O staining based phase contrast microscopy; type: functional, cell-based
Mus musculus [11] = assay: Antidiabetic activity in db/db mouse assessed as reduction in random blood glucose level at 75 mg/kg, po administered via gavage twice daily for 2 weeks and measured once a week; type: functional, organism-based
Mus musculus [12] = assay: Antidiabetic activity in db/db mouse assessed as reduction in body weight gain at 75 mg/kg, po administered via gavage twice daily for 2 weeks and measured on day 14; type: functional, organism-based
Mus musculus [13] = assay: Antidiabetic activity in db/db mouse assessed as reduction in blood glucose level at 75 mg/kg, po administered twice daily for 2 weeks and measured on day 14 by OGTT method; type: functional, organism-based
[14] = Toxicity in db/db mouse assessed as reduction in food intake at 75 mg/kg, po administered via gavage twice daily and measured on day 7; type: organism-based; conditions: in vivo
[15] = Half life in rat at 10 mg/kg, po; type: ADME, organism-based; conditions: in vivo
[16] = Half life in mouse at 10 mg/kg, po; type: ADME, organism-based; conditions: in vivo
[17] = Tmax in rat at 10 mg/kg, po; type: ADME, organism-based; conditions: in vivo
[18] = Tmax in mouse at 10 mg/kg, po; type: ADME, organism-based; conditions: in vivo
[19] = Cmax in rat at 10 mg/kg, po; type: ADME, organism-based; parameters: dose 10 mg/kg, route oral; conditions: in vivo
[20] = Cmax in mouse at 10 mg/kg, po; type: ADME, organism-based; parameters: dose 10 mg/kg, route oral; conditions: in vivo
[21] = AUClast in rat at 10 mg/kg, po; type: ADME, organism-based; parameters: dose 10 mg/kg, time 0 - last, route oral; conditions: in vivo
[22] = AUClast in mouse at 10 mg/kg, po; type: ADME, organism-based; parameters: dose 10 mg/kg, route oral, time 0 - last; conditions: in vivo

Chain of CYP2D6 (P10635 whole entry): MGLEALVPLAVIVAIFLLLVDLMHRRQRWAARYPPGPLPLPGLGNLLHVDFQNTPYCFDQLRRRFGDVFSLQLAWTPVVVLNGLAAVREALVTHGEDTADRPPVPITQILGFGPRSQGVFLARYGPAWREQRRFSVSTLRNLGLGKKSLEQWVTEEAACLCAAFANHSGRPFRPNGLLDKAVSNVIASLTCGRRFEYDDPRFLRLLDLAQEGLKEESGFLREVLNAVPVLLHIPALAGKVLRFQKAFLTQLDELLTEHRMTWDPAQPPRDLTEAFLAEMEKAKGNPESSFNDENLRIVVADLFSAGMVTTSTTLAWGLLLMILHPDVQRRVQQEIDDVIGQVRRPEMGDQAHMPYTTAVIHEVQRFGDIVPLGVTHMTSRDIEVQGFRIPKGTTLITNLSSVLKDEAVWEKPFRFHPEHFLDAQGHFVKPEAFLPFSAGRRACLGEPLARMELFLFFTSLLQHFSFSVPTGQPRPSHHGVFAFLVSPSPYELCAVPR
Chain of hERG (KCNH2) (Q12809 whole entry): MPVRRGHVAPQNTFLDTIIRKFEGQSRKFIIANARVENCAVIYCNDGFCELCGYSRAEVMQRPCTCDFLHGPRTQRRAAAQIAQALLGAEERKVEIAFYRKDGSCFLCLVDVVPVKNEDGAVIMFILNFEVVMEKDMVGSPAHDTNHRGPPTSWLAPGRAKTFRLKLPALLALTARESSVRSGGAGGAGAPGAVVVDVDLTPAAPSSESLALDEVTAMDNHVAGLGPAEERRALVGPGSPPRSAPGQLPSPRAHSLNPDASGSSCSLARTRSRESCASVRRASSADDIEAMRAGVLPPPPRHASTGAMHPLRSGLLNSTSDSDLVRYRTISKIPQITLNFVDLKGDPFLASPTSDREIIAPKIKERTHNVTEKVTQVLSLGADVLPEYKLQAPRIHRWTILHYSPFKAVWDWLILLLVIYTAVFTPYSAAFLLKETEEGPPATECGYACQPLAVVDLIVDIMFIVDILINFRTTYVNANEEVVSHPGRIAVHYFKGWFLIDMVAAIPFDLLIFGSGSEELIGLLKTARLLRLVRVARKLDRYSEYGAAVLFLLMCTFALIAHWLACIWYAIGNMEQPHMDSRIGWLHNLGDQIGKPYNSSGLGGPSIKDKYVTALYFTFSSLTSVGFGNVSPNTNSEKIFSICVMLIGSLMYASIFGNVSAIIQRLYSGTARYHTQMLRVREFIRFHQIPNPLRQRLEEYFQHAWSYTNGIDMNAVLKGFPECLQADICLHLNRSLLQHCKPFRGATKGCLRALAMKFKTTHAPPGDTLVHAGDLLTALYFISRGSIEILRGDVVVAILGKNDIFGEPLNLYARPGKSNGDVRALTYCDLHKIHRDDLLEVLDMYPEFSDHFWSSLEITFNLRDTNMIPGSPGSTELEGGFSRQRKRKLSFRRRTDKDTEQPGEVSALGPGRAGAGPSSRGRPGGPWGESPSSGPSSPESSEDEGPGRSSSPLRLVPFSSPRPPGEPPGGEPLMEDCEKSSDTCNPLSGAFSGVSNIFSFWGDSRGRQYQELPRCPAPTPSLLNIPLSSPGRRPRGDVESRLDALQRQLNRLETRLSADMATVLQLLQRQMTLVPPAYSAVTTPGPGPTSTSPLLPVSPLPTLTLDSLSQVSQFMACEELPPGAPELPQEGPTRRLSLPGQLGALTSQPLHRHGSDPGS
Chain of CYP2C19 (P33261 whole entry): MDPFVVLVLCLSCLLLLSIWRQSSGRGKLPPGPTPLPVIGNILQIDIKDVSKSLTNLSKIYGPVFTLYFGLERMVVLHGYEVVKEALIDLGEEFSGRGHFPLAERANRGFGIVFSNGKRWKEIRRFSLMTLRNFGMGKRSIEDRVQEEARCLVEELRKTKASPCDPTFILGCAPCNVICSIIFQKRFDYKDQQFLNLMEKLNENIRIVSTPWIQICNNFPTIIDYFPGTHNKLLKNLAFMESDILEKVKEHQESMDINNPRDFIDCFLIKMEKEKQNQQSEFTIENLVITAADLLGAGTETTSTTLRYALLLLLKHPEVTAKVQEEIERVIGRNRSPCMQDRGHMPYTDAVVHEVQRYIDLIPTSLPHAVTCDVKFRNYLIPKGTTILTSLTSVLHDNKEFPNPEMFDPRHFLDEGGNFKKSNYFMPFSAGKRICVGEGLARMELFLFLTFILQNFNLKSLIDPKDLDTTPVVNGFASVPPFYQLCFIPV
Chain of CYP3A4 (P08684 whole entry): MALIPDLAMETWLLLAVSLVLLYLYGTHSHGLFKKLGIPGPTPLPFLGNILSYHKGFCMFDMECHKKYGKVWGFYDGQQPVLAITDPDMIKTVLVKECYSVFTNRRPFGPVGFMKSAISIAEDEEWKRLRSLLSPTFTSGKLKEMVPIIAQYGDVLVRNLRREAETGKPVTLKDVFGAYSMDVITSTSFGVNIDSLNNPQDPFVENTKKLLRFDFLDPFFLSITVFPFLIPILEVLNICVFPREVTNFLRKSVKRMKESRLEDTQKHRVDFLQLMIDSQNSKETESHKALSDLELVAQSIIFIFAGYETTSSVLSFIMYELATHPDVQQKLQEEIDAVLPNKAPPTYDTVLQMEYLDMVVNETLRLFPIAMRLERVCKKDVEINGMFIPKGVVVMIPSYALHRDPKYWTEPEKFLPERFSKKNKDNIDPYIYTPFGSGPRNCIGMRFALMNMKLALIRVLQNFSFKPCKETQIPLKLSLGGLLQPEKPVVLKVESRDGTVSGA
Chain of CYP2C9 (P11712 whole entry): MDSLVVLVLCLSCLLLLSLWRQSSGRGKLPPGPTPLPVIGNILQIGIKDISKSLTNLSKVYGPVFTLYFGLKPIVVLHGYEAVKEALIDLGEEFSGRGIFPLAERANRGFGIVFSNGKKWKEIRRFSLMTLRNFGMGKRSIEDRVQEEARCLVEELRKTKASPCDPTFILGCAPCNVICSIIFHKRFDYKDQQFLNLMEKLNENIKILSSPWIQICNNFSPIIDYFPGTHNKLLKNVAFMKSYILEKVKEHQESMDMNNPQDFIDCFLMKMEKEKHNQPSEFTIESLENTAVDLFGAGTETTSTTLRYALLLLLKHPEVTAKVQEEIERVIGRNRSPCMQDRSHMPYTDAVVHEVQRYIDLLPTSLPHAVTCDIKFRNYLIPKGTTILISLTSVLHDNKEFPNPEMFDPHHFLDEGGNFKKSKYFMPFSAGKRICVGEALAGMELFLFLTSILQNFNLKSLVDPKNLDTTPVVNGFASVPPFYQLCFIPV

Structure (SMILES): CCCCc1nc(C)c(Cc2nc(C(C)(C)C)no2)c(=O)n1Cc1ccc(-c2ccccc2-c2noc(=O)[nH]2)cc1
- %max [1]: 331%
- EC50 [2]: 280 nM
- %max [3]: 98%
- inhibition at 10 µM (hERG (KCNH2)): 8.3%
- remaining at 0.5 h [4]: 11%
- remaining at 0.5 h [5]: 12%
- remaining at 0.5 h [6]: 11%
- remaining at 0.5 h [7]: 17%
- activity at 10 µM (CYP1A2): 88%
- activity at 10 µM (CYP2C9): 57%
- activity at 10 µM (CYP2C19): 84%
- activity at 10 µM (CYP2D6): 93%
- activity at 10 µM (CYP3A4): 64%
- Activity [8]: Active
- Activity [9]: Active
- Activity [10]: Active
- Activity (3T3-L1): Dose-dependent effect
- Activity (Mus musculus [11]): Active
- Activity (Mus musculus [12]): inactive
- Activity (Mus musculus [13]): Active
- Activity [14]: Toxic
- half-life [15]: 107 min
- half-life [16]: 70.8 min
- Tmax [17]: 18 min
- Tmax [18]: 19.8 min
- Cmax [19]: 1320 ng/mL
- Cmax [20]: 949 ng/mL
- AUC(0-t) [21]: 889 ng·h/mL
- AUC(0-t) [22]: 584 ng·h/mL
